Hits are enriched below; roughly 2.2% of the tested compounds scored in any of these assays.
STEP inh – blocks human striatal-enriched tyrosine phosphatase; recombinant STEP, OMFP fluorogenic substrate, fluorescence; inhibition, % at 20 µM; actives 0.25% (n = 360,000);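 active = inhibition at 20 µM, scaled per plate between control wells, above about 37%, limit read from the data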
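Material: STEP (striatal-enriched tyrosine phosphatase) enzyme, cell-free; Compound dosing: 20 µM single dose in 1% DMSO; Technique: fluorescence read at 480 nm ex / 540 nm em; Times: reaction 20 min, ambient temperature; Medium: 50 mM Bis-Tris pH 6.0 with 2.5 mM DTT and 0.005% Tween 20; Also added: OMFP at 25 µM.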
LMPTP block – LMPTP (human) inhibition; recombinant LMPTP-A, OMFP fluorogenic substrate, fluorescence intensity; inhibition, % at 20 µM; actives 0.22% (n = 360,000); AID 651560;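 active = compounds that cut the enzyme signal by at least half of the control window in the single-dose screen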
Target sequence (P24666 whole entry, looked up): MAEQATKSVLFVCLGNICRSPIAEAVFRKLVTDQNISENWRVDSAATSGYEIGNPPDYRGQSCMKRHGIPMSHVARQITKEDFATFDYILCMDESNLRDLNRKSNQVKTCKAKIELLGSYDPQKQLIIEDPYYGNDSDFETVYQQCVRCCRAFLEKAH
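material = LMPTP-A | quantity = 0.625 nM enzyme | reagent = OMFP substrate, 400 µM final | buffer or medium = Bis-Tris pH 6.0, DTT, detergent | detection = endpoint fluorescence intensity from OMFP dephosphorylation | dosing = single 20 µM dose | read-out basis = % inhibition relative to no-enzyme and uninhibited control wells | control set = no-enzyme and uninhibited controls | timing = 50 min at room temperature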
SUMO1 PPI mod – SUMO1-SIM interaction modulation; P63165; SUMO1 binding to a labelled peptide, TR-FRET, 1 h; inhibition, % at 20 µM; actives 0.33% (n = 360,000); AID 602429; in the data active = inhibition above about 37%
Target sequence (P63165 whole entry, looked up): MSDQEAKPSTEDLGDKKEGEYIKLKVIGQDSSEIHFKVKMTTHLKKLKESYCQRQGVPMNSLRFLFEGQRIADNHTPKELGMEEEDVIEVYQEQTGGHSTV
DNMT1 inh – blocks human DNA methyltransferase DNMT1 | actives 0.83% (n = 360,000) | DNMT1 molecular beacon, Hinp1I cleavage, fluorescence | AID 588458 | inhibition (reported as % activation of signal), % at 10 µM; in the data active = inhibition above about 50%
Scp-1 inhibitor – inhibitors of human Scp-1 phosphatase. actives 0.88% (n = 340,000). inhibition, % at 20 µM. Recombinant Scp1, phosphopeptide, malachite green phosphate absorbance. Q9GZU7;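 active = inhibition above about 50% at 20 µM, limit read from the data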
Target sequence (Q9GZU7 76-261 limits assumed): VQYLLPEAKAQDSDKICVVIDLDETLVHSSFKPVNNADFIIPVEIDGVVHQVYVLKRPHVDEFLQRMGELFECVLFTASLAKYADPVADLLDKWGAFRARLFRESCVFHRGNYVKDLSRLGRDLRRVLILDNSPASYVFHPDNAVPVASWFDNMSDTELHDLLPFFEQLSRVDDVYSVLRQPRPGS
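Incubation: 45 min enzyme reaction at room temperature / System: truncated SCP-1 phosphatase (76-261aa) / Reagent: Phospho 17-mer peptide substrate / Buffer or medium: Acidic Tris acetate buffer with magnesium and detergent / Signal: absorbance at 630 nm / Doses: one concentration, 20 µM, with 1.0% DMSO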
GRK2 inh – inhibitors of human GRK2 displacing RNA aptamer. AID 488847. bead flow cytometry, FAM-aptamer displacement from GRK2. P25098. actives 0.59% (n = 330,000). inhibition of aptamer binding, % at 10 µM;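 active = inhibition of aptamer binding above 40%, roughly 3 SD of noise, on plates passing a quality check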;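 also: median bead fluorescence of bound FAM aptamer so fluorescent compounds give negative values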
GRK2 inh confirm – confirmation of human GRK2 inhibitors displacing RNA aptamer. shares compounds with GRK2 inh. bead-bound GRK2, FAM-aptamer displacement, flow cytometry. aptamer displacement, % at 10 µM. actives 4% (n = 2,000). AID 504451;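 active = aptamer displacement above 40%, near three times the noise of non-fluorescent compounds, on plates passing quality checks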;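 also: negative values mostly reflect intrinsic compound fluorescence rather than true enhancement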
Aptamer quench 1 – quenches fluorescent RNA aptamer, GRK2 hit artifact; shares compounds with GRK2 inh; Fluorescent RNA aptamer beads, quenching, flow cytometry; active compounds read high; fluorescence change (kMESF span), kMESF (test concentration not listed); 110 tested, under 10 active; AID 504521;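 active = compounds whose bead fluorescence drops by more than 37 kMESF across the dose range, marking them as dye quenchers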
FAM quench CP1 – quenches fluorescent RNA aptamer, GRK2 hit artifact. shares compounds with GRK2 inh. Carboxyfluorescein RNA aptamer on beads, flow cytometry quenching; active compounds read low. fluorescence response (% of DMSO), % at 10 µM. 2,000 tested, under 10 active;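 active = compounds that quench the bead-bound fluorescent RNA probe, cutting fluorescence to under half of the solvent control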;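 also: counterscreen run without GRK2 so only probe quenching by compound is measured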
GRK2 CP2 – confirmation of human GRK2 inhibitors binding RNA aptamer site | bead-bound GRK2, FAM-aptamer displacement, flow cytometry | 360 tested, under 10 active | inhibition of aptamer binding, % at 10 µM | AID 504782 | shares compounds with GRK2 inh;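 active = inhibition of aptamer binding above 40%, about triple the noise seen with nonglowing compounds, on plates passing quality control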;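 also: negative values mostly come from compounds that fluoresce themselves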
Aptamer quench3 – counter-screen for GRK2 aptamer inhibitors: fluorescent aptamer quenchers | shares compounds with GRK2 inh | Streptavidin beads, FAM-RNA aptamer fluorescence quenching, flow cytometry | change in fluorescence (kMESF span), kMESF (concentration not given with the values) | 25 tested, under 10 active | AID 504819;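 active = compounds quenching the bead-bound labeled aptamer, with fluorescence dropping by more than 37 kMESF over the dose range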
FAM quench CP2 – counter-screen for GRK2 binding hits: quenchers of fluorescent RNA aptamer; fluorescence response vs DMSO, % at 10 µM; 360 tested, under 10 active; shares compounds with GRK2 inh; carboxyfluorescein RNA aptamer beads, flow cytometry quenching; active compounds read low; AID 588494;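 active = response vs DMSO under 50%, meaning signal dropped by over half, treated as fluorescence quencher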;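 also: labelled aptamer on streptavidin beads without GRK2 as a quench counter-screen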
FAM quench DR – quenches fluorescent RNA aptamer, GRK2 hit artifact | shares compounds with GRK2 inh | fluorescence ratio to DMSO, % at 11.1 µM | 35 tested, under 10 active | Bead-bound FAM RNA aptamer fluorescence quenching, flow cytometry; active compounds read low;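 active = compounds that dim the fluorescent label, raw bead signal shifting by over 33 units between lowest and highest dose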
Scp-1 conf – Scp-1 (human) inhibition, single-dose confirmed; shares compounds with Scp-1 inhibitor; recombinant SCP-1 catalytic domain, phosphate release, malachite green absorbance; inhibition, % at 20 µM; actives 61% (n = 2,500); AID 540281
Scp-1 MG ctr – colorimetric interference in Scp-1 counter-screen. shares compounds with Scp-1 inhibitor. Colorimetric interference counterscreen, malachite green absorbance 630 nm. apparent inhibition (interference), % at 20 µM. 2,500 tested, under 10 active. AID 540313;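 also: compounds added after enzyme reaction finished so only phosphate colour detection is probed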
Scp-1 Tm shift – binds human Scp-1, shifting its melting temperature; shares compounds with Scp-1 inhibitor; Recombinant SCP1, Sypro Orange thermal shift Tm; thermal shift relative to vanadate control, % at 40 µM; actives 25% (n = 1,500); AID 540329;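 active = substances whose mean melting-temperature shift, as a percentage of the reference inhibitor's shift, reaches about 5.3%, limit read from the data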
DNMT1 inh conf – DNMT1 inhibition confirmation, single concentration. inhibition, % at 10 µM. AID 602385. DNMT1 molecular beacon HinP1I cleavage, fluorescence. shares compounds with DNMT1 inh. actives 8% (n = 2,300);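 active = average inhibition of at least 30% in the single-concentration confirmation test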
DNMT1 interf – shows spectral interference in the DNMT1 beacon assay; shares compounds with DNMT1 inh; DNMT1 molecular beacon spectral interference counterscreen, fluorescence 485/520; activation (fluorescence interference), % at 10 µM; actives 1% (n = 2,300); AID 602387;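 active = activation of at least 30% at 10 µM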;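 also: DNMT1 catalytic domain with a HinP1I cleavage step and a FAM/dabcyl DNA beacon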
A number is an active result; 0 = inactive; - = not tested or not shown.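 The calls were made as follows, unless noted: active = inhibition of at least 30% at 20 µM; inactive = the rest.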

SMILES	STEP inh	LMPTP block	SUMO1 PPI mod	DNMT1 inh	Scp-1 inhibitor	GRK2 inh	GRK2 inh confirm	FAM quench CP1	Scp-1 conf	Scp-1 MG ctr	Scp-1 Tm shift	others
NS(=O)(=O)c1ccc(CCNC(=O)CCS(=O)(=O)c2ccc(Br)cc2)cc1	0	0	74.7	86.5	95.6	87.0	-	-	66.0	0	0	GRK2 CP2=74.3;Aptamer quench3=0;FAM quench CP2=0;FAM quench DR=0;DNMT1 inh conf=0;DNMT1 interf=0
CN1CCN(C(=O)C[C@H]2CC[C@H]3[C@@H](COC[C@@H](O)CN3C(=O)C3CCCC3)O2)CC1	-	0	0	-	-	-	-	-	-	-	-
CN(C(=O)CCN1C(=O)/C(=C/c2ccccc2)SC1=S)C1CCS(=O)(=O)C1 (stereo unspecified)	0	0	80	0	76	72	0	0	0	0	-
NC(=O)c1ccc(NC(=O)COC(=O)/C=C/c2ccc(Br)o2)cc1	0	0	62.2	90.1	74.1	44.0	0	0	68.5	0	0	DNMT1 inh conf=0;DNMT1 interf=0
O=C(CCS(=O)(=O)c1ccc(Br)cc1)NCCc1ccccc1	0	0	0	83.7	88.0	70.0	42.9	0	62.3	0	0	Aptamer quench 1=0;Aptamer quench3=0;DNMT1 inh conf=0;DNMT1 interf=0
CC(=O)N1CCCc2cc(S(=O)(=O)CCC(=O)N3CCN(c4cccc(C)c4)C(C)C3)ccc21 (stereo unspecified)	0	0	0	0	50	0	0	0	0	0	-	Aptamer quench 1=0
CCc1nc2oc3ccccc3c(=O)c2c(=O)n1-c1ccc(C)cc1	0	0	0	78	65	0	-	-	56	0	0	DNMT1 inh conf=0;DNMT1 interf=0
O=[N+]([O-])c1ccccc1/C=C/C=N/n1c(-c2cc(-c3ccccc3)n[nH]2)n[nH]c1=S	0	0	0	53	0	69	0	0	-	-	-	DNMT1 inh conf=0;DNMT1 interf=0
CN(CC(=O)Nc1ccccc1Cl)C(=O)Cn1cc(C(F)(F)F)ccc1=O	0	0	0	0	0	65.0	0	0	-	-	-
O=C(COC(=O)Cc1cccc(C(F)(F)F)c1)NCc1ccco1	0	0	0	92	77	57	0	0	68	0	0
Cc1ccc(-c2nc(NCCCO)c3ccccc3n2)cc1	0	0	0	0	0	0	-	-	-	-	-
O=C(CCS(=O)(=O)c1ccc(Br)cc1)Nc1ccc(Br)cc1F	0	0	0	0	56	70	-	-	54	0	0	GRK2 CP2=0;Aptamer quench3=0;FAM quench CP2=0;FAM quench DR=0
Cc1ccc(C)c(N2N=C(C(=O)N(CC(C)C)c3c(N)n(Cc4ccccc4)c(=O)[nH]c3=O)CCC2=O)c1	0	0	0	0	0	0	0	0	-	-	-
O=C(O)CC/C(=N/NC(=O)CNC(=O)c1ccc2c(c1)OCCO2)c1ccccc1	0	0	0	0	0	0	0	0	-	-	-
O=C(O)C1CC(=O)N(c2ccc3c(c2)OCCO3)C1 (stereo unspecified)	0	0	0	63.4	74.8	61.0	40.2	0	54.7	0	0	Aptamer quench 1=0;FAM quench DR=0;DNMT1 inh conf=0;DNMT1 interf=0
CCOC(=O)c1ccc(NC(=O)CSc2nnc(-c3cccs3)n2CC)cc1	0	0	0	0	0	0	-	-	-	-	-
O=C(O)c1ccc2c(=O)n(-c3ccc(F)cc3)c(=S)[nH]c2c1	0	0	0	0	0	0	-	-	-	-	-
Cc1ccc(-c2cnc3ccccc3n2)cc1C	0	0	0	0	0	0	0	0	-	-	-
Cc1cc2ccccc2cc1CN1CCOCC1	0	0	0	58	0	0	-	-	-	-	-	DNMT1 inh conf=0;DNMT1 interf=0
O=c1cc(-c2ccncc2)oc2c1ccc1ccccc12	0	0	0	0	0	0	-	-	-	-	-
CCN(CC)C(=O)COc1ccc2oc(-c3ccco3)cc(=O)c2c1	0	0	0	0	74	62	0	0	49	0	0
CN(CC1COc2ccccc2O1)C(=O)c1cccc(S(=O)(=O)N2CCCC2)c1 (stereo unspecified)	0	0	0	0	0	0	-	-	-	-	-
O=S(=O)(Nc1nccs1)c1ccc(NCc2cc(Br)cc(Br)c2O)cc1	0	0	0	0	0	0	-	-	-	-	-
Cc1cccc(C)c1OCc1nc2ccccc2c(=O)n1/N=C/c1ccc(OCC(=O)O)cc1	0	0	0	0	0	0	-	-	-	-	-
CCOC(=O)N1CCN(C(=O)C2CC(c3ccccc3OC)=NO2)CC1 (stereo unspecified)	0	0	0	0	0	0	-	-	-	-	-

Bioassay records from PubChem BioAssay.
